Source: PubChem BioAssay (The Scripps Research Institute Molecular Screening Center)
SIAE inh: human SIAE inhibition, primary screen; 370,000 tested, 0.69% active; SIAE FP-Rh probe binding, fluorescence polarization; inhibition, % at 9.66 µM; Q9HAT2;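 active = inhibition above a cutoff: mean of compounds within the control limits plus 3 SD of those, cut at about 17% in these data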;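 note: 0% = plate median of compound wells and 100% = probe without SIAE protein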
rCAG RNA binder: binds r(CAG) RNA repeats. r(CAG) RNA repeat, TO-PRO-1 dye displacement fluorescence. inhibition, % at 3 µM. 370,000 tested, 1.3% active;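 active = inhibition above the plate cutoff, the mean of all test compounds on that plate plus 3 SD, cut at about 35% in these data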;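 note: 0% = DMSO alone and 100% = 100 µM mitoxantrone as full dye displacement; higher means more dye released from RNA so lower well fluorescence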
TCR-CD3 inh: human TCR-CD3 binding inhibition; TAMRA-labeled TCR probe fluorescence, biochemical; inhibition, % at 9.4 µM; 360,000 tested, 0.37% active; in the data active = inhibition above about 19%;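 note: recombinant mutant TCR 2C K166C tagged with TAMRA read by polarization; 0% = receptor in buffer alone and 100% = receptor with positive control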
ABHD4 inh: ABHD4 (mouse) inhibition, primary FP screen. inhibition, % at 8.92 µM. AID 720543. purified mABHD4, FP-Rh probe fluorescence polarization. Q8VD66. 370,000 tested, 0.54% active;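 active = inhibition exceeding the mean over every tested compound plus 3 SD, cut at about 30% in these data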;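 note: 0% = plate median of compound wells and 100% = S159A mutant with DMSO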
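Assay system: mouse ABHD4 enzyme, wild type / Also added: fluorescent activity-based probe FP-Rh / Doses: single nominal dose of 8.92 µM, 0.89% DMSO final / Timing: 45 min compound pre-incubation plus 60 min probe step, 25 °C / Signal: FP readout, ex 525 nm / em 598 nm / Control set: S159A mutant/DMSO as 100%, compound-well median as 0%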
PRMT1 FP inh: PRMT1 (human) inhibition, primary screen. Q99873. recombinant PRMT1, activity-based probe fluorescence polarization. inhibition, % at 2.79 µM. 370,000 tested, 1.3% active. AID 652257;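 active = inhibition above about 21% made by adding two undisclosed values, limit read from the data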
Target sequence (Q99873 whole entry, looked up): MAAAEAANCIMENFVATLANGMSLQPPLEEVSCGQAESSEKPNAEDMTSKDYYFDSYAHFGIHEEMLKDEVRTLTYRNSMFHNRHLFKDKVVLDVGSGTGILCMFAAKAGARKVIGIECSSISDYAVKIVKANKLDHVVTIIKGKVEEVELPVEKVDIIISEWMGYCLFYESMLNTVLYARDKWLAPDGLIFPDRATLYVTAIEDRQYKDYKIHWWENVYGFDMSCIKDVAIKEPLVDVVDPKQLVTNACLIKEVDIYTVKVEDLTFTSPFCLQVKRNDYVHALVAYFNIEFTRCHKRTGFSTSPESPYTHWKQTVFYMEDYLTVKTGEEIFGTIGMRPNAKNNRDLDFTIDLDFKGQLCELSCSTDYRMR
rCAG bind conf: r(CAG) RNA repeat binding, confirmation; TO-PRO-1 dye displacement fluorescence; shares compounds with rCAG RNA binder; inhibition, % at 3 µM; 4,300 tested, 70% active;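 active = inhibition above a per-plate cutoff, the mean inhibition of sample wells plus 3 SD, cut at about 35% in these data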;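 note: loss of TO-PRO-1 fluorescence as compound displaces dye from 1x1 AA loop RNA; 0% = DMSO only wells and 100% = 100 µM mitoxantrone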
DNA CAG counter: disrupts DNA CAG TO-PRO-1 complex, flagging rCAG hits. shares compounds with rCAG RNA binder. d(CAG) DNA oligo TO-PRO-1 dye displacement, fluorescence. inhibition, % at 3 µM. 4,300 tested, 94% active;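 active = inhibition above its plate's cutoff, the mean test-well inhibition plus 3 SD, cut at about 4.8% in these data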;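 note: 0% = DNA dye mix with DMSO and 100% = 100 µM mitoxantrone; hits displace the dye from DNA and so lower well fluorescence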
PRMT1 inh conf: confirmation of human PRMT1 inhibitors | 3,300 tested, 42% active | shares compounds with PRMT1 FP inh | recombinant His-PRMT1, activity-based probe fluorescence polarization | inhibition, % at 2.79 µM;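 active = mean inhibition across replicates above the hit cutoff derived for the earlier primary screen, cut at about 22% in these data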
* hit, by the source's call; . = no result shown. In the library only some 3.3% were active in any assay of this set; here they are far more common.

SMILES	SIAE inh	rCAG RNA binder	TCR-CD3 inh	ABHD4 inh	PRMT1 FP inh	rCAG bind conf	DNA CAG counter	PRMT1 inh conf
c1ccc(Cn2ccc3ccc(-c4ccc5ccn(Cc6cccc(-c7cccs7)c6)c5c4)cc32)cc1	7	22	.	-1	2	.	.	.
COc1ccc(CN2C(=O)CCCC2(C)c2nnnn2-c2ccc3c(c2)OCCO3)cc1 (stereo unspecified)	-1	5	.	-1	-3	.	.	.
O=C(NC(=S)NC1CCSC1=O)c1ccccc1Cl (stereo unspecified)	6	0	-1	-5	26*	.	.	1
Cc1ccc(-n2c(SCC(=O)Nc3ccc4c5c(cccc35)CC4)nc(O)c(C)c2=O)cc1	-1	51*	-2	0	37*	34	11*	31*
CC(=O)Nc1sc2c(c1-c1nc3ccccc3s1)CCOC2	-5	.	.	-5	12	.	.	.
CC[C@@H]1C=C(C(=O)O)[C@H](c2ccc(Cl)cc2)N1S(=O)(=O)c1ccc(C)cc1	7	24	-7	1	-2	.	.	.
COc1ccc(/C=C2\SC(=S)N(CC(=O)OCC(=O)Nc3ccc([N+](=O)[O-])cc3OC)C2=O)cc1	11	8	6	-1	-1	.	.	.
Cn1cc(/C=C2\SC(=O)NC2=S)c2ccccc21	4	40*	-4	9	28*	33	11*	5
COc1ccc(NC(=O)COC(=O)c2cccn2C)cc1S(=O)(=O)N1CCCCC1	-4	6	5	-5	-3	.	.	.
O=C(COC(=O)c1cc(-c2ccco2)nc2ccccc12)NCc1ccccc1	-2	38*	-1	-2	36*	10	4	9
COc1ccc(NC(=O)c2[nH]c(C)c(C(C)=O)c2C)cc1	4	-1	0	2	3	.	.	.
COc1ccc(-n2c(COc3ccccc3)nnc2SCC(=O)Nc2ccc3c(c2)OCCO3)cc1	-1	3	.	-7	0	.	.	.
Cc1ccc(-c2n[nH]c(=S)n2/N=C/C=C\c2ccccc2[N+](=O)[O-])cc1	3	35*	4	4	30*	33	11*	15
O=[N+]([O-])c1ccccc1C=Nn1c(-c2cc(-c3ccccc3)n[nH]2)n[nH]c1=S	2	47*	.	15	42*	53*	19*	14
COC(=O)C[C@@H]1CC[C@H]2[C@@H](COc3ccc(NC(=O)c4ccc(Cl)cc4)cc3C(=O)N2C)O1	-3	6	.	-8	2	.	.	.
O=C(Nc1c(-c2ccc(C(F)(F)F)cc2)nc2ncccn12)C1CC1	2	0	.	5	-4	.	.	.
Cc1nc2ccc(C(=O)N3c4ccccc4N=C(c4ccc(C(F)(F)F)cc4)C3C(=O)NC(C)(C)C)cc2[nH]1 (stereo unspecified)	-5	4	-6	4	4	.	.	.
CCOC(=O)COc1ccc(C(C)c2ccc(NC(=O)OC(C)(C)C)cc2)cc1 (stereo unspecified)	-1	-2	.	3	-3	.	.	.
O=C1CC(=Nc2ccc([N+](=O)[O-])cc2)NN1c1c(Cl)cc(Cl)cc1Cl	10	49*	-4	65*	35*	49*	32*	14
Cc1cccc(NC(=O)CN2C(=O)N/C(=C\c3ccc(-c4cccc(C(=O)O)c4)o3)C2=O)c1	2	69*	5	6	27*	73*	37*	11
CC(=O)Nc1ccc(C(=O)/C=C/c2ccco2)cc1	4	35*	-5	-5	36*	25	13*	27*
N#Cc1c2nc3ccccc3nc2n2cc(NC(=O)c3ccc(F)cc3)ccc12	-10	36*	-14	13	41*	42*	20*	14
O=C1/C(=C\c2ccco2)NC(=S)N1c1ccccc1	11	40*	2	15	45*	38*	17*	51*
Oc1c(N=Nc2ccccc2)sc2ccccc12	-5	0	-10	-15	7	.	.	.
